In ChEMBL document CHEMBL3352188, “Synthesis, antimicrobial and molecular docking studies of enantiomerically pure N-alkylated β-amino alcohols from phenylpropanolamines” (2014):

Experiments:
Pseudomonas aeruginosa [1] = test: Antimicrobial activity against Pseudomonas aeruginosa MTCC 741 at 1 mg/disc after 24 hrs by disc diffusion assay; assay type: functional
In short: (§1)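 Disc diffusion on Mueller Hinton agar. Inoculum was grown in MHB for 24 h at 37 °C, swabbed onto the plates and dried for 10 min. Discs with 1 mg compound were left 30 min at room temperature for diffusion, then incubated at 37 °C for 24 h. Inhibition zone was read in mm; run twice. Solvent was the negative control, streptomycin the positive control.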

Candida albicans [2] = test: Antimicrobial activity against Candida albicans MTCC 227 at 1 mg/disc after 24 hrs by disc diffusion assay; assay type: functional
Malassezia pachydermatis [3] = test: Antimicrobial activity against Malassezia pachydermatis at 1 mg/disc after 24 hrs by disc diffusion assay; assay type: functional
Bacillus subtilis [4] = test: Antimicrobial activity against Bacillus subtilis MTCC 441 after 24 hrs by two fold dilution method; assay type: functional; settings: MTCC 441, 24 h
In short: (§2)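 Broth two-fold serial dilution in 96-well plates from 1000 to 7.81 µg/mL, compound in DMSO (2%). Inoculum was grown in MHB for 24 h at 37 °C; plates were incubated 24 h at 37 °C. 5 µL of broth was spotted onto MHA; MIC was the lowest concentration with no visible growth on agar. Streptomycin was the positive control.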

Micrococcus luteus [5] = test: Antimicrobial activity against Micrococcus luteus MTCC 106 after 24 hrs by two fold dilution method; assay type: functional; settings: MTCC 106, 24 h; in short: as §2
Klebsiella aerogenes [6] = test: Antimicrobial activity against Enterobacter aerogenes MTCC 111 after 24 hrs by two fold dilution method; assay type: functional; settings: MTCC 111, 24 h; in short: as §2
Staphylococcus aureus [7] = test: Antimicrobial activity against Staphylococcus aureus MTCC 96 after 24 hrs by two fold dilution method; assay type: functional; settings: MTCC 96, 24 h; in short: as §2
Salmonella typhimurium [8] = test: Antimicrobial activity against Salmonella typhimurium MTCC 1251 after 24 hrs by two fold dilution method; assay type: functional, Salmonella enterica subsp. enterica serovar Typhimurium; settings: Salmonella enterica, MTCC 1251, 24 h; in short: as §2
Klebsiella pneumoniae [9] = test: Antimicrobial activity against Klebsiella pneumoniae MTCC 109 after 24 hrs by two fold dilution method; assay type: functional; settings: MTCC 109, 24 h; in short: as §2
Proteus vulgaris [10] = test: Antimicrobial activity against Proteus vulgaris MTCC 1771 after 24 hrs by two fold dilution method; assay type: functional; settings: MTCC 1771, 24 h; in short: as §2
Staphylococcus aureus [11] = test: Antimicrobial activity against methicillin-resistant Staphylococcus aureus MTCC 96 after 24 hrs by two fold dilution method; assay type: functional; settings: MTCC 96, 24 h; in short: as §2
[12] = system: Salmonella enterica subsp. enterica serovar Paratyphi B; test: Antimicrobial activity against Salmonella paratyphi B after 24 hrs by two fold dilution method; assay type: functional; in short: as §2
Shigella flexneri [13] = test: Antimicrobial activity against Shigella flexneri MTCC 1457 after 24 hrs by two fold dilution method; assay type: functional; settings: MTCC 1457, 24 h; in short: as §2
Pseudomonas aeruginosa [14] = test: Antimicrobial activity against Pseudomonas aeruginosa MTCC 741 after 24 hrs by two fold dilution method; assay type: functional; settings: MTCC 741, 24 h; in short: as §2
Candida albicans [15] = test: Antimicrobial activity against Candida albicans MTCC 227 after 48 to 72 hrs by two fold dilution method; assay type: functional
In short: (§3)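 Yeast was grown in Sabouraud dextrose broth at 28 °C for 48 h and tested per CLSI reference methods. Two-fold serial dilutions from 1000 to 7.81 µg/mL, compound in DMSO (2%), in 96-well plates, incubated 48–72 h at 28 °C. MIC was the lowest concentration with no visible fungal growth. Ketoconazole was the positive control.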

Malassezia pachydermatis [16] = test: Antimicrobial activity against Malassezia pachydermatis after 48 to 72 hrs by two fold dilution method; assay type: functional; in short: as §3
Bacillus subtilis [17] = test: Bactericidal activity against Bacillus subtilis MTCC 441 after 24 hrs by two fold dilution method; assay type: functional; settings: MTCC 441, 24 h
In short: (§4)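 Tubes held 5 mL MHB with two-fold dilutions from 1000 to 7.81 µg/mL and were inoculated with 5 × 10^5 to 1 × 10^6 cells in 0.1 mL MHB, incubated without shaking. Turbidity was checked at 20 h, tubes vortexed and re-incubated 4 h.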

Micrococcus luteus [18] = test: Bactericidal activity against Micrococcus luteus MTCC 106 after 24 hrs by two fold dilution method; assay type: functional; settings: MTCC 106, 24 h; in short: as §4
Klebsiella aerogenes [19] = test: Bactericidal activity against Enterobacter aerogenes MTCC 111 after 24 hrs by two fold dilution method; assay type: functional; settings: MTCC 111, 24 h; in short: as §4
Staphylococcus aureus [20] = test: Bactericidal activity against Staphylococcus aureus MTCC 96 after 24 hrs by two fold dilution method; assay type: functional; settings: MTCC 96, 24 h; in short: as §4
Salmonella typhimurium [21] = test: Bactericidal activity against Salmonella typhimurium MTCC 1251 after 24 hrs by two fold dilution method; assay type: functional, Salmonella enterica subsp. enterica serovar Typhimurium; settings: Salmonella enterica, MTCC 1251, 24 h; in short: as §4
Klebsiella pneumoniae [22] = test: Bactericidal activity against Klebsiella pneumoniae MTCC 109 after 24 hrs by two fold dilution method; assay type: functional; settings: MTCC 109, 24 h; in short: as §4
Proteus vulgaris [23] = test: Bactericidal activity against Proteus vulgaris MTCC 1771 after 24 hrs by two fold dilution method; assay type: functional; settings: MTCC 1771, 24 h; in short: as §4
Staphylococcus aureus [24] = test: Bactericidal activity against methicillin-resistant Staphylococcus aureus MTCC 96 after 24 hrs by two fold dilution method; assay type: functional; settings: MTCC 96, 24 h; in short: as §4
[25] = system: Salmonella enterica subsp. enterica serovar Paratyphi B; test: Bactericidal activity against Salmonella paratyphi B after 24 hrs by two fold dilution method; assay type: functional; in short: as §4
Shigella flexneri [26] = test: Bactericidal activity against Shigella flexneri MTCC 1457 after 24 hrs by two fold dilution method; assay type: functional; settings: MTCC 1457, 24 h; in short: as §4
Pseudomonas aeruginosa [27] = test: Bactericidal activity against Pseudomonas aeruginosa MTCC 741 after 24 hrs by two fold dilution method; assay type: functional; settings: MTCC 741, 24 h; in short: as §4
Candida albicans [28] = test: Fungicidal activity against Candida albicans MTCC 227 after 48 to 72 hrs by two fold dilution method; assay type: functional
Malassezia pachydermatis [29] = test: Fungicidal activity against Malassezia pachydermatis after 48 to 72 hrs by two fold dilution method; assay type: functional
Bacillus subtilis [30] = test: Antimicrobial activity against Bacillus subtilis MTCC 441 at 1 mg/disc after 24 hrs by disc diffusion assay; assay type: functional; in short: as §1
Micrococcus luteus [31] = test: Antimicrobial activity against Micrococcus luteus MTCC 106 at 1 mg/disc after 24 hrs by disc diffusion assay; assay type: functional; in short: as §1
Klebsiella aerogenes [32] = test: Antimicrobial activity against Enterobacter aerogenes MTCC 111 at 1 mg/disc after 24 hrs by disc diffusion assay; assay type: functional; in short: as §1
Staphylococcus aureus [33] = test: Antimicrobial activity against Staphylococcus aureus MTCC 96 at 1 mg/disc after 24 hrs by disc diffusion assay; assay type: functional; in short: as §1
Salmonella typhimurium [34] = test: Antimicrobial activity against Salmonella typhimurium MTCC 1251 at 1 mg/disc after 24 hrs by disc diffusion assay; assay type: functional, Salmonella enterica subsp. enterica serovar Typhimurium; in short: as §1
Klebsiella pneumoniae [35] = test: Antimicrobial activity against Klebsiella pneumoniae MTCC 109 at 1 mg/disc after 24 hrs by disc diffusion assay; assay type: functional; in short: as §1
Proteus vulgaris [36] = test: Antimicrobial activity against Proteus vulgaris MTCC 1771 at 1 mg/disc after 24 hrs by disc diffusion assay; assay type: functional; in short: as §1
Staphylococcus aureus [37] = test: Antimicrobial activity against […] Staphylococcus aureus MTCC 96 at 1 mg/disc after 24 hrs by disc diffusion assay; assay type: functional; in short: as §1
[38] = system: Salmonella enterica subsp. enterica serovar Paratyphi B; test: Antimicrobial activity against Salmonella paratyphi B at 1 mg/disc after 24 hrs by disc diffusion assay; assay type: functional; in short: as §1
Shigella flexneri [39] = test: Antimicrobial activity against Shigella flexneri MTCC 1457 at 1 mg/disc after 24 hrs by disc diffusion assay; assay type: functional; in short: as §1

Row | SMILES | inhibition zone (IZ) (Pseudomonas aeruginosa [1]) [mm] | inhibition zone (IZ) (Candida albicans [2]) [mm] | inhibition zone (IZ) (Malassezia pachydermatis [3]) [mm] | MIC (Bacillus subtilis [4]) [µg/mL] | MIC (Micrococcus luteus [5]) [µg/mL] | MIC (Klebsiella aerogenes [6]) [µg/mL] | MIC (Staphylococcus aureus [7]) [µg/mL] | MIC (Salmonella typhimurium [8]) [µg/mL] | MIC (Klebsiella pneumoniae [9]) [µg/mL] | MIC (Proteus vulgaris [10]) [µg/mL] | MIC (Staphylococcus aureus [11]) [µg/mL] | MIC [12] [µg/mL] | MIC (Shigella flexneri [13]) [µg/mL] | MIC (Pseudomonas aeruginosa [14]) [µg/mL] | MIC (Candida albicans [15]) [µg/mL] | MIC (Malassezia pachydermatis [16]) [µg/mL] | MBC (Bacillus subtilis [17]) [µg/mL] | MBC (Micrococcus luteus [18]) [µg/mL] | MBC (Klebsiella aerogenes [19]) [µg/mL] | MBC (Staphylococcus aureus [20]) [µg/mL] | further results
1 | CC(C)C[C@H](C)N[C@H](C)[C@@H](O)c1ccccc1.Cl | 11 | 13 | 12 | 250 | 250 | 250 | 250 | 500 | 250 | 125 | 125 | 250 | 250 | 250 | 250 | 250 | 250 | 500 | 250 | 250 | MBC (Salmonella typhimurium [21]): 500 µg/mL; MBC (Klebsiella pneumoniae [22]): 250 µg/mL; MBC (Proteus vulgaris [23]): 125 µg/mL; MBC (Staphylococcus aureus [24]): 250 µg/mL; MBC [25]: 500 µg/mL; MBC (Shigella flexneri [26]): 500 µg/mL; MBC (Pseudomonas aeruginosa [27]): 500 µg/mL; MFC (Candida albicans [28]): 250 µg/mL; MFC (Malassezia pachydermatis [29]): 250 µg/mL; inhibition zone (IZ) (Bacillus subtilis [30]): 12 mm; inhibition zone (IZ) (Micrococcus luteus [31]): 13 mm; inhibition zone (IZ) (Klebsiella aerogenes [32]): 12 mm; inhibition zone (IZ) (Staphylococcus aureus [33]): 13 mm; inhibition zone (IZ) (Salmonella typhimurium [34]): 10 mm; inhibition zone (IZ) (Klebsiella pneumoniae [35]): 13 mm; inhibition zone (IZ) (Proteus vulgaris [36]): 14 mm; inhibition zone (IZ) (Staphylococcus aureus [37]): 15 mm; inhibition zone (IZ) [38]: 10 mm; inhibition zone (IZ) (Shigella flexneri [39]): 10 mm
2 | C[C@H](N[C@H](C)[C@@H](O)c1ccccc1)c1ccccc1.Cl | 10 | 15 | 14 | 62.5 | 125 | 125 | 125 | 250 | 125 | 250 | 125 | 250 | 250 | 250 | 125 | 125 | 62.5 | 125 | 250 | 250 | MBC (Salmonella typhimurium [21]): 250 µg/mL; MBC (Klebsiella pneumoniae [22]): 250 µg/mL; MBC (Proteus vulgaris [23]): 500 µg/mL; MBC (Staphylococcus aureus [24]): 125 µg/mL; MBC [25]: 500 µg/mL; MBC (Shigella flexneri [26]): 500 µg/mL; MBC (Pseudomonas aeruginosa [27]): 500 µg/mL; MFC (Candida albicans [28]): 125 µg/mL; MFC (Malassezia pachydermatis [29]): 125 µg/mL; inhibition zone (IZ) (Bacillus subtilis [30]): 16 mm; inhibition zone (IZ) (Micrococcus luteus [31]): 15 mm; inhibition zone (IZ) (Klebsiella aerogenes [32]): 14 mm; inhibition zone (IZ) (Staphylococcus aureus [33]): 15 mm; inhibition zone (IZ) (Salmonella typhimurium [34]): 12 mm; inhibition zone (IZ) (Klebsiella pneumoniae [35]): 15 mm; inhibition zone (IZ) (Proteus vulgaris [36]): 13 mm; inhibition zone (IZ) (Staphylococcus aureus [37]): 14 mm; inhibition zone (IZ) [38]: 13 mm; inhibition zone (IZ) (Shigella flexneri [39]): 12 mm
